# Only some compounds are listed: those with a hit (about 2.5% of all), similar ones and a draw of the others.
# ABHD4 inh: inhibitors of mouse ABHD4. AID 720543. inhibition, % at 8.92 µM. purified mABHD4, FP-Rh probe fluorescence polarization. Q8VD66. 370,000 tested, 0.54% active;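 active means inhibition exceeding the mean over every tested compound plus 3 SD, cut at about 30% in these data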;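 further: 0% = plate median of compound wells and 100% = S159A mutant with DMSO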
#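 Test system: mouse ABHD4 enzyme, wild type. Reagent: FP-Rh fluorescent activity-based probe, added after compound pre-incubation. Timing: pre-incubation 45 min, probe exposure 60 min, at 25 °C. Technique: FP readout, ex 525 nm / em 598 nm. Benchmarks: high control S159A mutant with DMSO, low control median of compound wells.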
# SIAE inh: blocks human sialic acid acetylesterase. inhibition, % at 9.66 µM. Q9HAT2. 370,000 tested, 0.69% active. AID 1053197. SIAE FP-Rh probe binding, fluorescence polarization;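 active means inhibition above a cutoff: mean of compounds within the control limits plus 3 SD of those, cut at about 17% in these data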;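 further: 0% = plate median of compound wells and 100% = probe without SIAE protein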
# Target sequence (Q9HAT2 whole entry, looked up): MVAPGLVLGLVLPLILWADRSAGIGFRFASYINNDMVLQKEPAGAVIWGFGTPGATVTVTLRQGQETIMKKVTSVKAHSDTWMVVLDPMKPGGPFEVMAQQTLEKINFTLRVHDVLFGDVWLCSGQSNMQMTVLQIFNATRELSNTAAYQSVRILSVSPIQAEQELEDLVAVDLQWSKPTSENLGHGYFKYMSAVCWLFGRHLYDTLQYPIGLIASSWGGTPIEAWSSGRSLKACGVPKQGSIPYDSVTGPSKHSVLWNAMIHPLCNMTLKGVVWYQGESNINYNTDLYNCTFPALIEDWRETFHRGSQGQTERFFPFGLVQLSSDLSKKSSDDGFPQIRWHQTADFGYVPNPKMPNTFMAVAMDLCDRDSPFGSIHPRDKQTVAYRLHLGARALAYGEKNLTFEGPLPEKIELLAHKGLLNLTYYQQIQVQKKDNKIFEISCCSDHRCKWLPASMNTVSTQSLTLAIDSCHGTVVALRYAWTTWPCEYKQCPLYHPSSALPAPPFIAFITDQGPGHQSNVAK
# HTRA1 inh: HTRA1 (human) protease inhibition; Q92743; recombinant HTRA1, FP-rhodamine activity-based probe, fluorescence polarization; inhibition, % at 5.96 µM; 340,000 tested, 0.5% active; AID 504803; in the data active means inhibition above about 36%;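 further: 0% = enzyme with DMSO and 100% = wells lacking enzyme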
# TCR CD3 inh: human TCR-CD3 binding inhibition; TAMRA-labeled TCR probe fluorescence, biochemical; inhibition, % at 9.4 µM; 360,000 tested, 0.37% active; AID 651800;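 further: recombinant mutant TCR 2C K166C tagged with TAMRA read by polarization; 0% = receptor in buffer alone and 100% = receptor with positive control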
# rCAG binder: binds r(CAG) RNA repeats; r(CAG) RNA repeat, TO-PRO-1 dye displacement fluorescence; 370,000 tested, 1.3% active; inhibition, % at 3 µM; AID 651821;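 active means inhibition above the plate cutoff, the mean of all test compounds on that plate plus 3 SD, cut at about 35% in these data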;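 further: 0% = DMSO alone and 100% = 100 µM mitoxantrone as full dye displacement; higher means more dye released from RNA so lower well fluorescence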
# HTRA1 inh conf: HTRA1 (human) inhibition, confirmation; shares compounds with HTRA1 inh; recombinant HTRA1, FP-rhodamine activity-based probe, fluorescence polarization; inhibition, % at 5.96 µM; 1,600 tested, 66% active; AID 540248;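 active means mean inhibition over three repeats above a set limit taken from the earlier primary screen, cut at about 37% in these data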;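 further: 0% = HTRA1 with DMSO and 100% = wells lacking HTRA1; inhibitors block probe binding so polarization drops and inhibition rises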
# BSA TAMRA ctr: counter-screen for TCR-CD3 interaction inhibitors: BSA probe; 1,200 tested, 10% active; AID 652035; TAMRA-labeled BSA probe fluorescence counterscreen; shares compounds with TCR CD3 inh; inhibition, % at 9.4 µM; in the data active means inhibition above about 23%;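 further: 0% = buffer low control and 100% = reference high control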
# TCR-CD3 conf: confirmation of human TCR-CD3 interaction inhibitors; shares compounds with TCR CD3 inh; 1,200 tested, 48% active; AID 652036; inhibition, % at 9.4 µM; TAMRA-labeled TCR probe fluorescence binding assay
# rCAG binder conf: r(CAG) RNA repeat binding, confirmation. shares compounds with rCAG binder. AID 652065. 4,300 tested, 70% active. TO-PRO-1 dye displacement fluorescence. inhibition, % at 3 µM;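 active means inhibition above a per-plate cutoff, the mean inhibition of sample wells plus 3 SD, cut at about 35% in these data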;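 further: loss of TO-PRO-1 fluorescence as compound displaces dye from 1x1 AA loop RNA; 0% = DMSO only wells and 100% = 100 µM mitoxantrone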
# DNA CAG counter: disrupts DNA CAG TO-PRO-1 complex, flagging rCAG hits. shares compounds with rCAG binder. d(CAG) DNA oligo TO-PRO-1 dye displacement, fluorescence. inhibition, % at 3 µM. 4,300 tested, 94% active. AID 652068;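 active means inhibition above its plate's cutoff, the mean test-well inhibition plus 3 SD, cut at about 4.8% in these data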;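 further: 0% = DNA dye mix with DMSO and 100% = 100 µM mitoxantrone; hits displace the dye from DNA and so lower well fluorescence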
# mABHD4 conf: confirmation of mouse ABHD4 inhibitors. shares compounds with ABHD4 inh. purified mABHD4, FP-Rh probe fluorescence polarization. AID 720658. inhibition, % at 8.92 µM. 1,800 tested, 55% active;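 active means mean inhibition across replicates above the hit cutoff set in the primary screen, cut at about 30% in these data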;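 further: 0% = wild-type ABHD4 with DMSO and 100% = catalytically dead S159A mutant with DMSO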
# SIAE confirm: confirmation of human SIAE inhibitors; 2,300 tested, 13% active; SIAE FP-Rh activity-based probe, fluorescence polarization; inhibition, % at 9.66 µM; AID 1117263; shares compounds with SIAE inh;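 active means mean inhibition of the replicates above the hit cutoff set in the primary screen, cut at about 17% in these data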;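 further: 0% = SIAE with DMSO and probe and 100% = probe without SIAE; inhibitors lower polarization as more probe stays unbound to SIAE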
# * = called active by the depositor; nt = no result shown; + = active, no number. Unless noted, no stated cut-off is given here; in the data, active means inhibition above about 19%; inactive means the rest.
SMILES,ABHD4 inh,SIAE inh,HTRA1 inh,TCR CD3 inh,rCAG binder,HTRA1 inh conf,BSA TAMRA ctr,TCR-CD3 conf,mABHD4 conf,SIAE confirm,others
Nc1ccc(N2CCN(CCCCN3C(=O)C4CCCN4C3=O)CC2)cc1 (stereo unspecified),81*,31*,38*,18,-1,36,nt,nt,11,9,
CCOC(=O)C1=C(O)/C(=C/c2cc(OC)c(OC)c(OC)c2)SC1=Nc1ccc(OC)cc1,-7,-5,-4,8,7,nt,nt,nt,nt,nt,
Cc1ccc(C)c(NC(=O)c2ccccc2O)c1,-1,-7,4,7,4,nt,nt,nt,nt,nt,
C/C(CC(=O)N1CCN(C=O)CC1)=N\NC(=O)c1cc2ccccc2cc1O,40*,20*,39*,13,53*,37*,nt,nt,35*,3,rCAG binder conf=22;DNA CAG counter=9.2*
O=C(Nc1ccc(Cl)cc1)c1ccc2c(c1)OCO2,-10,-1,-5,6,-1,nt,nt,nt,nt,nt,
O=C1C=C(N2CCOCC2)c2cccc3cccc1c23,83*,47*,43*,79*,-28,8,7,3,2,-2,
CC(=O)C(=Nc1ccccc1Cl)NNc1ccc(Cl)cc1,43*,18*,47*,-1,-1,-18,nt,nt,-18,1,
O=C1C(N2CCOCC2)=Cc2cccc3cccc1c23,86*,49*,59*,87*,-24,39*,70*,47*,83*,27*,
CCOc1c(Cl)cc(CNc2ccc(N3CCCC3)cc2)cc1OC,24,21*,50*,7,12,16,nt,nt,nt,11,
C/C(=N\NC(=O)c1cc2ccccc2cc1O)c1cc2ccccc2o1,26,17*,36*,5,50*,10,nt,nt,nt,10,rCAG binder conf=40*;DNA CAG counter=15*
Cc1cc2cc(CNC(=O)Nc3cccc(Cl)c3)ccc2n1C,46*,26*,39*,55*,21,6,5,1,-10,-6,
CC(C)(C)Sc1ccc2nc3c(n2c1)CCCC3,3,5,-8,2,-1,nt,nt,nt,nt,nt,
C=CCn1c2ccccc2c2nnc(SCc3ccc4nonc4c3)nc21,-1,2,-13,0,1,nt,nt,nt,nt,nt,
C=CCn1c(SCC(=O)NC2(C)CCS(=O)(=O)C2)nc2ccccc21 (stereo unspecified),-3,0,0,-2,2,nt,nt,nt,nt,nt,
CCCCC(=O)Nc1nnc(S(=O)(=O)N(CC)c2ccc(OC)cc2)s1,5,-10,-7,-8,6,nt,nt,nt,nt,nt,
O=C(CC1Nc2cccc3cccc(c23)NC1=O)Nc1ccc(F)cc1 (stereo unspecified),29,24*,61*,-1,11,6,nt,nt,nt,8,
O=C(Nc1ncccc1O)c1ccc2c(c1)OCCO2,8,6,5,4,1,nt,nt,nt,nt,nt,
O=C1CCCC(O)=C1N=Nc1ccc(C(=O)O)cc1,29,66*,40*,18,9,12,nt,nt,nt,-2,
CCOC(=O)c1sc2nc(CSc3ccccc3Cl)[nH]c(=O)c2c1C,-6,-3,-5,-1,0,nt,nt,nt,nt,nt,
CN1C(=O)NC(c2ccccc2[N+](=O)[O-])C2=C1CCCC2=O (stereo unspecified),89*,54*,77*,85*,-27,44*,62*,44*,56*,80*,
N#Cc1cccc(C(=O)C(=O)N2CCC(c3ccccc3)CC2)c1,-10,-8,nt,-2,3,nt,nt,nt,nt,nt,
O=C(Nc1ccc(F)cc1)N1CCN2C(=O)c3ccccc3C12c1ccccc1 (stereo unspecified),nt,nt,-17,nt,nt,nt,nt,nt,nt,nt,
C/C(=N\NC(=O)c1c[nH]c2ccccc12)c1ccccn1,-10,-3,-10,6,7,nt,nt,nt,nt,nt,
Cn1c(O)c(/C=N/NC(=O)c2cc3ccccc3cc2O)c2ccccc21,40*,23*,54*,50*,95*,55*,-13,53*,44*,10,rCAG binder conf=90*;DNA CAG counter=75*
COc1cc2nc(Nc3ccc(C)c(Cl)c3)nc(N)c2cc1OC,42*,58*,36*,0,18,46*,nt,nt,66*,62*,
SMILES,ABHD4 inh,SIAE inh,HTRA1 inh,TCR CD3 inh,rCAG binder,HTRA1 inh conf,BSA TAMRA ctr,TCR-CD3 conf,mABHD4 conf,SIAE confirm,others
Oc1c(Cl)cc(Cl)cc1/C=N/NC(=S)NC1CC2C=CC1C2 (stereo unspecified),39*,20*,52*,23*,66*,54*,-18,28*,41*,21*,rCAG binder conf=81*;DNA CAG counter=47*
Cc1cc2ccccc2c(=O)n1CC(=O)Nc1ccc2c(c1)OCO2,1,9,-3,-2,0,nt,nt,nt,nt,nt,
CCOc1cccc(CNc2ccc(O)cc2)c1OCc1ccccc1Cl,55*,30*,52*,24*,11,15,-8,-1,31*,10,
Nc1nc(Sc2ccc([N+](=O)[O-])c3nonc23)c2[nH]cnc2n1,46*,17*,59*,7,25,71*,nt,nt,49*,0,
Oc1ccc(-c2csc(Nc3cccc4ccccc34)n2)cc1O,21,26*,71*,10,54*,71*,nt,nt,nt,-3,rCAG binder conf=55*;DNA CAG counter=34*
C(=N\Nc1nc2ccccc2[nH]1)/c1c[nH]c2ccccc12,14,21*,38*,4,11,21,nt,nt,nt,33*,
Cc1ccc2cc3c(NC(=O)c4ccco4)nn(C)c3nc2c1,-2,-18,-14,1,8,nt,nt,nt,nt,nt,
